Measurements from article PMC4254850 (Clinical cancer research : an official journal of the …, 2014).
“Also recorded” adds a separate entry of the source.

Assays:
[1] = Phase I dose escalation: MTD, DLTs and toxicities; format: in vivo, human
Procedure, shortened: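 Open-label, four-centre, 3+3 escalation in metastatic solid-tumour patients. Test compound taken orally from 2 mg, QD (2–96 mg) then BID (48–72 mg), in continuous 4-week cycles after a single-dose run-in with 5–7 day washout. Toxicities graded by CTCAE v4.03. DLTs assessed over run-in plus first cycle. MTD: highest level with ≤1 of 6 patients showing DLT. Descriptive statistics.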

[2] = Plasma pharmacokinetics, LC/MS/MS, non-compartmental analysis; format: in vivo, human; details: for AUC(0-t) / Cmax / half-life: human, plasma, po
[3] = test system: human cancer cell lines with alterations in the PI3K pathway; details: in vitro; cited from earlier work
[4] = test system: mammalian target of rapamycin (mTOR); details: cited from earlier work

CS(=O)(=O)N1CCc2c(-c3cnc(N)nc3)nc(N3CCOCC3)nc21 [CH5132799]
Treatment-related dry skin, number (%) of patients ([1]; all dose levels, Total (n=38)): 6 (16%)
Treatment-related fatigue, number (%) of patients ([1]; all dose levels, Total (n=38)): 11 (29%)
Treatment-related hyperglycemia, number (%) of patients ([1]; all dose levels, Total (n=38)): 5 (13%)
Treatment-related nausea, number (%) of patients ([1]; all dose levels, Total (n=38)): 12 (32%)
Treatment-related rash, number (%) of patients ([1]; all dose levels, Total (n=38)): 9 (24%)
Treatment-related stomatitis, number (%) of patients ([1]; all dose levels, Total (n=38)): 11 (29%)
Treatment-related vomiting, number (%) of patients ([1]; all dose levels, Total (n=38)): 6 (16%)
Patients with DLTs ([1]; all evaluable patients, run-in period and first cycle): five of 38
Diabetic ketoacidosis ([1]; all patients): No episodes of diabetic ketoacidosis
Drug-related deaths ([1]; all patients): No drug-related deaths
Grade of most drug-related adverse events ([1]; all patients): grade 1/2
Patients with drug-related diarrhea ([1]; all patients): 34%
Patients with drug-related nausea ([1]; all patients): 32%
Patients with fatigue (most common AEs) ([1]; all patients): 29%
Patients with nausea (most common AEs) ([1]; all patients): 32%
Patients with rash (most common AEs) ([1]; all patients): 24%
Accumulation ratio ([2]; 2mg (QD), AUC0-24h repeat dose / single dose, mean, n=3): 0.912(3)
Accumulation ratio ([2]; 4 mg (QD), AUC0-24h repeat dose / single dose, mean, n=3): 1.54(3)
Accumulation ratio ([2]; 8 mg (QD), AUC0-24h repeat dose / single dose, mean, n=2): 1.22(2)
Accumulation ratio ([2]; 16 mg (QD), AUC0-24h repeat dose / single dose, n=1): 0.972(1)
Accumulation ratio ([2]; 32 mg (QD), AUC0-24h repeat dose / single dose, mean, n=2): 1.57(2)
Accumulation ratio ([2]; 48 mg (BID), AUC0-12h repeat dose / single dose, mean, n=2): 1.10(2)
Accumulation ratio ([2]; 56 mg (BID), AUC0-12h repeat dose / single dose, mean, n=2): 1.72(2)
Accumulation ratio ([2]; 56 mg (QD), AUC0-24h repeat dose / single dose, mean, n=3): 1.07(3)
Accumulation ratio ([2]; 72 mg (BID), AUC0-12h repeat dose / single dose, n=1): 2.25(1)
Accumulation ratio ([2]; 96 mg (QD), AUC0-24h repeat dose / single dose, mean, n=3): 0.640(3)
AUC at doses above the dose-proportional range ([2]; doses above 56 mg QD): no further increase in AUC; also recorded: no significant increments in AUC
AUC(0-t) ([2]; 2 mg, AUC0-24h, 2mg (QD), repeat dose, mean, n=3): 48.8 ng·h/mL
AUC(0-t) ([2]; 2 mg, AUClast, 2mg (QD), single dose, mean, n=3, AUClast = AUC0-72h): 53 ng·h/mL
Cmax ([2]; 2 mg, 2mg (QD), repeat dose, mean, n=3): 9.92 ng/mL
Cmax ([2]; 2 mg, 2mg (QD), single dose, mean, n=3): 10 ng/mL
half-life ([2]; 2 mg, t1/2, 2mg (QD), single dose, mean, n=3): 7.52 h
AUC(0-t) ([2]; 4 mg, AUC0-24h, 4 mg (QD), repeat dose, mean, n=3): 167 ng·h/mL
AUC(0-t) ([2]; 4 mg, AUClast, 4 mg (QD), single dose, mean, n=3, AUClast = AUC0-72h): 112 ng·h/mL
Cmax ([2]; 4 mg, 4 mg (QD), repeat dose, mean, n=3): 22.5 ng/mL
Cmax ([2]; 4 mg, 4 mg (QD), single dose, mean, n=3): 17.2 ng/mL
half-life ([2]; 4 mg, t1/2, 4 mg (QD), single dose, mean, n=3): 8.3 h
AUC(0-t) ([2]; 8 mg, AUC0-24h, 8 mg (QD), repeat dose, mean, n=2): 159 ng·h/mL
AUC(0-t) ([2]; 8 mg, AUClast, 8 mg (QD), single dose, mean, n=3, AUClast = AUC0-72h): 133 ng·h/mL
Cmax ([2]; 8 mg, 8 mg (QD), repeat dose, mean, n=2): 46.3 ng/mL
Cmax ([2]; 8 mg, 8 mg (QD), single dose, mean, n=3): 41.1 ng/mL
half-life ([2]; 8 mg, t1/2, 8 mg (QD), single dose, mean, n=3): 23.7 h
AUC(0-t) ([2]; 16 mg, AUC0-24h, 16 mg (QD), repeat dose, mean, n=2): 621 ng·h/mL
AUC(0-t) ([2]; 16 mg, AUClast, 16 mg (QD), single dose, n=1, AUClast = AUC0-72h): 883 ng·h/mL
Cmax ([2]; 16 mg, 16 mg (QD), repeat dose, mean, n=3): 100 ng/mL
Cmax ([2]; 16 mg, 16 mg (QD), single dose, n=1): 113 ng/mL
half-life ([2]; 16 mg, t1/2, 16 mg (QD), single dose, n=1): 13.7 h
AUC(0-t) ([2]; 32 mg, AUC0-24h, 32 mg (QD), repeat dose, mean, n=2): 1740 ng·h/mL
AUC(0-t) ([2]; 32 mg, AUClast, 32 mg (QD), single dose, mean, n=4, AUClast = AUC0-72h): 859 ng·h/mL
Cmax ([2]; 32 mg, 32 mg (QD), repeat dose, mean, n=3): 345 ng/mL
Cmax ([2]; 32 mg, 32 mg (QD), single dose, mean, n=4): 165 ng/mL
half-life ([2]; 32 mg, t1/2, 32 mg (QD), single dose, mean, n=4): 12.2 h
half-life ([2]; 48 mg): 10.2 h
AUC(0-t) ([2]; 48 mg, AUC0-24h, 48 mg (BID) = MTD, repeat dose (steady state), mean, n=5, calculated based on data from 0 to 12 hours (AUC0-12h)): 1550 ng·h/mL
AUC(0-t) ([2]; 48 mg, AUClast, 48 mg (BID) = MTD, single dose, mean, n=4, AUClast = AUC0-72h): 1270 ng·h/mL
Cmax ([2]; 48 mg, 48 mg (BID) = MTD, repeat dose (steady state), mean, n=5): 175 ng/mL
Cmax ([2]; 48 mg, 48 mg (BID) = MTD, single dose, mean, n=5): 172 ng/mL
AUC(0-t) ([2]; 56 mg, AUC0-24h, 56 mg (BID), repeat dose, mean, n=2, calculated based on data from 0 to 12 hours (AUC0-12h)): 5940 ng·h/mL
AUC(0-t) ([2]; 56 mg, AUC0-24h, 56 mg (QD), repeat dose, mean, n=3): 748 ng·h/mL
AUC(0-t) ([2]; 56 mg, AUClast, 56 mg (BID), single dose, mean, n=5, AUClast = AUC0-72h): 3030 ng·h/mL
AUC(0-t) ([2]; 56 mg, AUClast, 56 mg (QD), single dose, mean, n=3, AUClast = AUC0-72h): 969 ng·h/mL
Cmax ([2]; 56 mg, 56 mg (BID), repeat dose, mean, n=3): 331 ng/mL
Cmax ([2]; 56 mg, 56 mg (BID), single dose, mean, n=5): 428 ng/mL
Cmax ([2]; 56 mg, 56 mg (QD), repeat dose, mean, n=3): 184 ng/mL
Cmax ([2]; 56 mg, 56 mg (QD), single dose, mean, n=3): 163 ng/mL
half-life ([2]; 56 mg, t1/2, 56 mg (BID), single dose, mean, n=5): 16.3 h
half-life ([2]; 56 mg, t1/2, 56 mg (QD), single dose, mean, n=3): 14.5 h
AUC(0-t) ([2]; 72 mg, AUC0-24h, 72 mg (BID), repeat dose, n=1, calculated based on data from 0 to 12 hours (AUC0-12h)): 5580 ng·h/mL
AUC(0-t) ([2]; 72 mg, AUClast, 72 mg (BID), single dose, mean, n=3, AUClast = AUC0-72h): 2480 ng·h/mL
Cmax ([2]; 72 mg, 72 mg (BID), repeat dose, n=1): 631 ng/mL
Cmax ([2]; 72 mg, 72 mg (BID), single dose, mean, n=3): 265 ng/mL
half-life ([2]; 72 mg, t1/2, 72 mg (BID), single dose, mean, n=3): 18.3 h
AUC(0-t) ([2]; 96 mg, AUC0-24h, 96 mg (QD), repeat dose, mean, n=3): 691 ng·h/mL
AUC(0-t) ([2]; 96 mg, AUClast, 96 mg (QD), single dose, mean, n=4, AUClast = AUC0-72h): 1650 ng·h/mL
Cmax ([2]; 96 mg, 96 mg (QD), repeat dose, mean, n=3): 103 ng/mL
Cmax ([2]; 96 mg, 96 mg (QD), single dose, mean, n=4): 206 ng/mL
half-life ([2]; 96 mg, t1/2, 96 mg (QD), single dose, mean, n=3): 23.2 h
Dose range with dose proportionality of AUC ([2]; oral): 2 to 56 mg
Antiproliferative effect [3]: strong antiproliferative effect
Inhibitory activity against mTOR [4]: no inhibitory activity
